Reference: ChEMBL document CHEMBL1828624, “Synthesis and antioxidant activity of oxazolyl/thiazolylsulfonylmethyl pyrazoles and isoxazoles” (Eur J Med Chem, 2011)
Converted amounts (≈) assume the structure as drawn. The source made the active and inactive calls. No cut-off for these calls is given here.

System: not listed separately
Experiment: Antioxidant activity assessed as nitric oxide scavenging activity at 75 ug/ml after 150 mins by Griess method relative to control
Assay type: functional
In short: (§1)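 NO was generated from sodium nitroprusside (10 mM) in phosphate buffer saline (0.2 M, pH 7.4). Compounds were added at […] and incubated 150 min at 25 °C. Percent scavenging was calculated from control (all reagents minus compound) and sample absorbances. Run in triplicate.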

Compound	Activity
COc1ccc(C2=NOC(c3ccc(C)cc3)C2S(=O)(=O)CC2=NCCS2)cc1 (stereo not given)	54.1%
COc1ccc(-c2noc(-c3ccc(C)cc3)c2S(=O)(=O)CC2=NCCS2)cc1	inactive
O=S(=O)(CC1=NCCO1)C1C(c2ccccc2)=NOC1c1ccccc1 (stereo not given)	57.2%
COc1ccc(-c2nn(-c3ccccc3)c(-c3ccc(C)cc3)c2S(=O)(=O)CC2=NCCO2)cc1	66.6%
COc1ccc(C2=NN(c3ccccc3)C(c3ccc(C)cc3)C2S(=O)(=O)CC2=NCCS2)cc1 (stereo not given)	44.9%

System: Radical scavenging activity
Experiment: Antioxidant activity assessed as DPPH free radical scavenging activity at 100 ug/ml after 30 mins by spectrophotometric analysis relative to control
Assay type: functional
In short: (§2)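 Compounds in methanol at […] were mixed with 0.004% (w/v) methanolic DPPH. After 30 min at room temperature, absorbance was read at 517 nm against a blank. Percent inhibition was calculated from control (all reagents minus compound) and sample absorbances. Run in triplicate.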

Compound	inhibition
COc1ccc(C2=NOC(c3ccc(C)cc3)C2S(=O)(=O)CC2=NCCS2)cc1 (stereo not given)	58.6%
COc1ccc(-c2noc(-c3ccc(C)cc3)c2S(=O)(=O)CC2=NCCS2)cc1	inactive
O=S(=O)(CC1=NCCO1)C1C(c2ccccc2)=NOC1c1ccccc1 (stereo not given)	57.9%
COc1ccc(-c2nn(-c3ccccc3)c(-c3ccc(C)cc3)c2S(=O)(=O)CC2=NCCO2)cc1	70.3%
COc1ccc(C2=NN(c3ccccc3)C(c3ccc(C)cc3)C2S(=O)(=O)CC2=NCCS2)cc1 (stereo not given)	51.5%

System: not listed separately
Experiment: Antioxidant activity assessed as nitric oxide scavenging activity at 50 ug/ml after 150 mins by Griess method relative to control
Assay type: functional
In short: as §1

Compound	Activity
COc1ccc(C2=NOC(c3ccc(C)cc3)C2S(=O)(=O)CC2=NCCS2)cc1 (stereo not given)	48.6%
COc1ccc(-c2noc(-c3ccc(C)cc3)c2S(=O)(=O)CC2=NCCS2)cc1	inactive
O=S(=O)(CC1=NCCO1)C1C(c2ccccc2)=NOC1c1ccccc1 (stereo not given)	53.9%
COc1ccc(-c2nn(-c3ccccc3)c(-c3ccc(C)cc3)c2S(=O)(=O)CC2=NCCO2)cc1	61.6%
COc1ccc(C2=NN(c3ccccc3)C(c3ccc(C)cc3)C2S(=O)(=O)CC2=NCCS2)cc1 (stereo not given)	39.4%

System: Radical scavenging activity
Experiment: Antioxidant activity assessed as DPPH free radical scavenging activity after 30 mins by spectrophotometric analysis
Assay type: functional
In short: as §2

IC50	Compound
85.38 µg/mL (≈ 198 µM)	COc1ccc(C2=NOC(c3ccc(C)cc3)C2S(=O)(=O)CC2=NCCS2)cc1 (stereo not given)
Not Active	COc1ccc(-c2noc(-c3ccc(C)cc3)c2S(=O)(=O)CC2=NCCS2)cc1
86.31 µg/mL (≈ 233 µM)	O=S(=O)(CC1=NCCO1)C1C(c2ccccc2)=NOC1c1ccccc1 (stereo not given)
71.07 µg/mL (≈ 146 µM)	COc1ccc(-c2nn(-c3ccccc3)c(-c3ccc(C)cc3)c2S(=O)(=O)CC2=NCCO2)cc1
97.04 µg/mL (≈ 192 µM)	COc1ccc(C2=NN(c3ccccc3)C(c3ccc(C)cc3)C2S(=O)(=O)CC2=NCCS2)cc1 (stereo not given)

System: Radical scavenging activity
Experiment: Antioxidant activity assessed as DPPH free radical scavenging activity at 75 ug/ml after 30 mins by spectrophotometric analysis relative to control
Assay type: functional
In short: as §2

Compound	inhibition
COc1ccc(C2=NOC(c3ccc(C)cc3)C2S(=O)(=O)CC2=NCCS2)cc1 (stereo not given)	50.6%
COc1ccc(-c2noc(-c3ccc(C)cc3)c2S(=O)(=O)CC2=NCCS2)cc1	inactive
O=S(=O)(CC1=NCCO1)C1C(c2ccccc2)=NOC1c1ccccc1 (stereo not given)	55.2%
COc1ccc(-c2nn(-c3ccccc3)c(-c3ccc(C)cc3)c2S(=O)(=O)CC2=NCCO2)cc1	67.6%
COc1ccc(C2=NN(c3ccccc3)C(c3ccc(C)cc3)C2S(=O)(=O)CC2=NCCS2)cc1 (stereo not given)	45.8%

System: not listed separately
Experiment: Antioxidant activity assessed as hydrogen peroxide scavenging activity at 100 ug/ml relative to control
Assay type: functional

Compound	Activity
COc1ccc(C2=NOC(c3ccc(C)cc3)C2S(=O)(=O)CC2=NCCS2)cc1 (stereo not given)	52.6%
COc1ccc(-c2noc(-c3ccc(C)cc3)c2S(=O)(=O)CC2=NCCS2)cc1	inactive
O=S(=O)(CC1=NCCO1)C1C(c2ccccc2)=NOC1c1ccccc1 (stereo not given)	56.6%
COc1ccc(-c2nn(-c3ccccc3)c(-c3ccc(C)cc3)c2S(=O)(=O)CC2=NCCO2)cc1	72.5%
COc1ccc(C2=NN(c3ccccc3)C(c3ccc(C)cc3)C2S(=O)(=O)CC2=NCCS2)cc1 (stereo not given)	47.9%

System: not listed separately
Experiment: Antioxidant activity assessed as hydrogen peroxide scavenging activity at 75 ug/ml relative to control
Assay type: functional

Compound	Activity
COc1ccc(C2=NOC(c3ccc(C)cc3)C2S(=O)(=O)CC2=NCCS2)cc1 (stereo not given)	49.7%
COc1ccc(-c2noc(-c3ccc(C)cc3)c2S(=O)(=O)CC2=NCCS2)cc1	inactive
O=S(=O)(CC1=NCCO1)C1C(c2ccccc2)=NOC1c1ccccc1 (stereo not given)	53.3%
COc1ccc(-c2nn(-c3ccccc3)c(-c3ccc(C)cc3)c2S(=O)(=O)CC2=NCCO2)cc1	68.7%
COc1ccc(C2=NN(c3ccccc3)C(c3ccc(C)cc3)C2S(=O)(=O)CC2=NCCS2)cc1 (stereo not given)	43.9%

System: not listed separately
Experiment: Antioxidant activity assessed as nitric oxide scavenging activity at 100 ug/ml after 150 mins by Griess method relative to control
Assay type: functional
In short: as §1

Compound	Activity
COc1ccc(C2=NOC(c3ccc(C)cc3)C2S(=O)(=O)CC2=NCCS2)cc1 (stereo not given)	59.6%
COc1ccc(-c2noc(-c3ccc(C)cc3)c2S(=O)(=O)CC2=NCCS2)cc1	inactive
O=S(=O)(CC1=NCCO1)C1C(c2ccccc2)=NOC1c1ccccc1 (stereo not given)	62.8%
COc1ccc(-c2nn(-c3ccccc3)c(-c3ccc(C)cc3)c2S(=O)(=O)CC2=NCCO2)cc1	68.2%
COc1ccc(C2=NN(c3ccccc3)C(c3ccc(C)cc3)C2S(=O)(=O)CC2=NCCS2)cc1 (stereo not given)	50.7%

System: Radical scavenging activity
Experiment: Antioxidant activity assessed as DPPH free radical scavenging activity at 50 ug/ml after 30 mins by spectrophotometric analysis relative to control
Assay type: functional
In short: as §2

Compound	inhibition
COc1ccc(C2=NOC(c3ccc(C)cc3)C2S(=O)(=O)CC2=NCCS2)cc1 (stereo not given)	46.8%
COc1ccc(-c2noc(-c3ccc(C)cc3)c2S(=O)(=O)CC2=NCCS2)cc1	inactive
O=S(=O)(CC1=NCCO1)C1C(c2ccccc2)=NOC1c1ccccc1 (stereo not given)	49.4%
COc1ccc(-c2nn(-c3ccccc3)c(-c3ccc(C)cc3)c2S(=O)(=O)CC2=NCCO2)cc1	65.5%
COc1ccc(C2=NN(c3ccccc3)C(c3ccc(C)cc3)C2S(=O)(=O)CC2=NCCS2)cc1 (stereo not given)	37.5%

System: not listed separately
Experiment: Antioxidant activity assessed as hydrogen peroxide scavenging activity at 50 ug/ml relative to control
Assay type: functional

Compound	Activity
COc1ccc(C2=NOC(c3ccc(C)cc3)C2S(=O)(=O)CC2=NCCS2)cc1 (stereo not given)	47.5%
COc1ccc(-c2noc(-c3ccc(C)cc3)c2S(=O)(=O)CC2=NCCS2)cc1	inactive
O=S(=O)(CC1=NCCO1)C1C(c2ccccc2)=NOC1c1ccccc1 (stereo not given)	51.7%
COc1ccc(-c2nn(-c3ccccc3)c(-c3ccc(C)cc3)c2S(=O)(=O)CC2=NCCO2)cc1	67.6%
COc1ccc(C2=NN(c3ccccc3)C(c3ccc(C)cc3)C2S(=O)(=O)CC2=NCCS2)cc1 (stereo not given)	42.6%
